How the values were obtained:
[1] = target: GABA-A receptor; anion channel; test: Displacement of [3H]flunitrazepam from diazepam-sensitive GABA-A benzodiazepine receptor of rat cortical membrane
Outline: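 Washed rat cerebral cortex membranes (adult male Sprague-Dawley) in Tris-citrate pH 7.4 with NaCl. [3H]flunitrazepam at about 1 nM final, 2 h at 4 °C, then filtration. Six to eight inhibitor concentrations were used; IC50 came from a sigmoid fit. Three determinations, mean ± SEM.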

[2] = target: GABA-A receptor; anion channel; test: […] from diazepam-insensitive GABA-A benzodiazepine receptor of rat cerebellar membrane
[3] = Ratio between diazepam-insensitive (DI) site / diazepam-sensitive (DS) site
Outline: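 Rat cerebellar membranes washed five times in 50 mM Tris-citrate pH 7.8 with NaCl. [3H]Ro 15-4513 at about 2 nM final, 60 min at 0–4 °C, then filtration. DS+DI binding was defined by Ro 15-1788 (10 μM) displacement and DI binding as the diazepam (10 μM)-insensitive part. 0.1 nM–1 μM inhibitor; Cheng-Prusoff Ki; duplicate assays, three experiments. Ratio is Ki DI/DS.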

[4] = target: GABA-A receptor; anion channel; test: […] from diazepam-sensitive GABA-A benzodiazepine receptor of rat cerebellar membrane

SMILES | IC50 [1] [nM] | Ratio [3] | further results
COC(=O)Nc1ncn2c1CN(C)C(=O)c1ccccc1-2 | > 1000 | – | –
CCOC(=O)Nc1ncn2c1CN(C)C(=O)c1ccccc1-2 | > 1000 | – | –
CN1Cc2c(N=C=S)ncn2-c2ccccc2C1=O | 739 | – | –
Cc1ccc(S(=O)(=O)c2ncn3c2CN(C)C(=O)c2ccccc2-3)cc1 | > 1000 | – | –
Cc1nnc(-c2ncn3c2CN(Cc2ccccc2)C(=O)c2ccccc2-3)o1 | > 1000 | – | IC50 [2]: > 10000 nM
CCOC(=O)c1ncn2c1CN(c1ccccc1)C(=O)c1ccccc1-2 | > 1000 | – | –
CCOC(=O)c1ncn2c1CN(C)C(=O)c1ccccc1-2 | – | 165 | –
CCOC(=O)c1ncn2c1CN(CCc1ccccc1)C(=O)c1ccccc1-2 | 340 | – | –
C=CCN1Cc2c(C(=O)OCC)ncn2-c2ccccc2C1=O | 157 | – | –
CN1Cc2c(NC=O)ncn2-c2ccccc2C1=O | > 1000 | – | –
CCOC(=O)c1ncn2c1CN(C)C(=O)c1c(Cl)cccc1-2 | – | 100 | –
Cc1noc(-c2ncn3c2CN(Cc2ccccc2)C(=O)c2c(Cl)cccc2-3)n1 | 15.3 | 101 | –
CCOC(=O)c1ncn2c1CN(Cc1ccccc1)C(=O)c1ccccc1-2 | 9.3 | 75 | –
CN1Cc2c(C3=NCCO3)ncn2-c2ccccc2C1=O | 687 | – | –
CCOC(=O)c1ncn2c1CN(c1ccc(OC)cc1)C(=O)c1ccccc1-2 | > 1000 | – | –
CC(=O)Nc1ncn2c1CN(C)C(=O)c1ccccc1-2 | > 1000 | – | –
CCCN1Cc2c(C(=O)OCC)ncn2-c2ccccc2C1=O | 238 | – | –
CCOC(=O)c1ncn2c1CN(Cc1ccccc1)C(=O)c1c(Cl)cccc1-2 | 2.4 | 51 | –
CCOC(=O)c1ncn2c1CNC(=O)c1ccccc1-2 | 164 | – | –
Cc1noc(-c2ncn3c2CN(Cc2ccccc2)C(=O)c2ccccc2-3)n1 | 34.3 | – | IC50 [2]: > 10000 nM
Cc1noc(-c2ncn3c2CN(Cc2ccccc2)C(=O)c2cc(Cl)ccc2-3)n1 | 338 | 1.3 | –
CCOC(=O)c1ncn2c1CN(Cc1ccccc1)C(=O)c1cc(Cl)ccc1-2 | 37.8 | 0.8 | Ki [2]: 1.4 nM
CCOC(=O)c1ncn2c1CN(Cc1ccc(OC)cc1OC)C(=O)c1ccccc1-2 | 23.2 | 24 | Ki [4]: 5.4 nM; Ki [2]: 127 nM

Reference: ChEMBL document CHEMBL1127087, “Synthesis and structure-activity relationships of 3,5-disubstituted 4,5-dihydro-6H-imidazo[1,5-a][1,4]benzodiazepin-6-ones at diazepam-sensitive and diazepam-insensitive benzodiazepine receptors” (J Med Chem, 1993)
